Calls of active or inactive are those of the source. The calls are words filed in the database; no cut-off is given here.
Tests used:
Dihydrofolate reductase = target: T1, Dihydrofolate reductase (Homo sapiens, UniProt P00374); test: Inhibition of recombinant human DHFR assessed as reduction in conversion of DHF to THF measured every 30 secs for 6 mins by UV-Vis spectrophotometric method
T1 sequence (P00374 whole entry): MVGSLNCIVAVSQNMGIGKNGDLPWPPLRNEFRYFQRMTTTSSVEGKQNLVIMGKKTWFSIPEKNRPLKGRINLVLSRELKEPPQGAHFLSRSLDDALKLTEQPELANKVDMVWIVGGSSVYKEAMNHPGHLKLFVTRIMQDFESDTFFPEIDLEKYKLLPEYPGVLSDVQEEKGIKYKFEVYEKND

[1] = target: T2, Thioredoxin reductase 1, cytoplasmic (Rattus norvegicus, UniProt O89049); test: Inhibition of […] thioredoxin reductase after 30 mins by DTNB reduction assay
T2 sequence (O89049 whole entry): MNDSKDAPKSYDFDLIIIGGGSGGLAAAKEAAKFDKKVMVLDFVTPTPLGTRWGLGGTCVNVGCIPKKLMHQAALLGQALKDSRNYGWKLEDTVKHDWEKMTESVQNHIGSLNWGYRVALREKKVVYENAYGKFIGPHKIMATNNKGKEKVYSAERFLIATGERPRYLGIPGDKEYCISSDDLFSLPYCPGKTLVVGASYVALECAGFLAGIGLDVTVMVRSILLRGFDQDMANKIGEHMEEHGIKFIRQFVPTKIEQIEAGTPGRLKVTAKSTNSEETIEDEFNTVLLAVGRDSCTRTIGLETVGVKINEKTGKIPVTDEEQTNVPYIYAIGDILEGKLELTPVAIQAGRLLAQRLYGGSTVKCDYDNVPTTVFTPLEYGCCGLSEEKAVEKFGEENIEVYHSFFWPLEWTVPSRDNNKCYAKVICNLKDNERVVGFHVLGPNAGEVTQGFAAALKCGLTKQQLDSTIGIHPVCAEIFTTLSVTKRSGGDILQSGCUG
In short: (§1)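 Rat liver TrxR at 2.1 units/ml preincubated with a range of test concentrations and 200 µM NADPH in 50 mM Tris-HCl, 1 mM EDTA, pH 7.5, at room temperature for 30 or 60 min. Equal volume of buffer with 5 mM DTNB and 200 µM NADPH then added. A412 followed over 2 min. Activity as % of vehicle Vmax; IC50 from log concentration plot.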

MCF7 = test: Antiproliferative activity against human MCF7 cells after 72 hrs by MTT assay; format: functional; details: for GI50 / LC50 (concentration killing 50% of cells present at T0): MCF7, 72 h
In short: (§2)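 Cells kept in RPMI 1640 with 10% FBS, penicillin and streptomycin at 37°C and 5% CO2. Seeded at 1.0 x 10^4/well and left to adhere overnight. Serial dilutions made in medium from DMSO stocks. MTT at 400 µg/ml final for 4 h, read at T0 and after 72 h. Formazan dissolved in DMSO:glycine pH 10.5, A550. GI50 and LC50 interpolated from absorbance versus log concentration.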

HCT-116 = test: Antiproliferative activity against human HCT116 cells after 72 hrs by MTT assay; format: functional; details: for GI50 / CC50: HCT-116, 72 h; for CC50: read-out: LC50 (the source's name); in short: as §2
[2] = target: T2, Thioredoxin reductase 1, cytoplasmic; test: Inhibition of […] thioredoxin reductase after 60 mins by DTNB reduction assay; in short: as §1
[3] = target: T3, Dihydrofolate reductase (Homo sapiens) (UniProt P00374); test: Inhibition of DHFR in human HCT116 cell lysate assessed as reduction in conversion of DHF to THF at 40 to 70 uM after 16 hrs
T3 sequence (whole entry): T1 sequence (P00374 whole entry)
In short: (§3)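 HCT116 cells treated 16 h at 0.001 to 1 µM or 40 to 70 µM, then lysed. 400 µg lysate protein in PBS with 50 µM DHF and 200 µM NADPH, with matching controls containing 1 µM methotrexate. A340 decrease followed over 15 min at room temperature. MTX-sensitive rate given as % of DMSO-treated cells. Mean of three independent experiments.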

[4] = target: T3, Dihydrofolate reductase (Homo sapiens); test: Inhibition of DHFR in human HCT116 cell lysate assessed as reduction in conversion of DHF to THF after 16 hrs; in short: as §3
[5] = target: T4, Thioredoxin reductase 1, cytoplasmic (Homo sapiens) (UniProt Q16881); test: Inhibition of thioredoxin reductase in human HCT116 cell lysate using thioredoxin as substrate at 0.001 to 1 uM after 16 hrs by end point insulin assay method
T4 sequence (whole entry): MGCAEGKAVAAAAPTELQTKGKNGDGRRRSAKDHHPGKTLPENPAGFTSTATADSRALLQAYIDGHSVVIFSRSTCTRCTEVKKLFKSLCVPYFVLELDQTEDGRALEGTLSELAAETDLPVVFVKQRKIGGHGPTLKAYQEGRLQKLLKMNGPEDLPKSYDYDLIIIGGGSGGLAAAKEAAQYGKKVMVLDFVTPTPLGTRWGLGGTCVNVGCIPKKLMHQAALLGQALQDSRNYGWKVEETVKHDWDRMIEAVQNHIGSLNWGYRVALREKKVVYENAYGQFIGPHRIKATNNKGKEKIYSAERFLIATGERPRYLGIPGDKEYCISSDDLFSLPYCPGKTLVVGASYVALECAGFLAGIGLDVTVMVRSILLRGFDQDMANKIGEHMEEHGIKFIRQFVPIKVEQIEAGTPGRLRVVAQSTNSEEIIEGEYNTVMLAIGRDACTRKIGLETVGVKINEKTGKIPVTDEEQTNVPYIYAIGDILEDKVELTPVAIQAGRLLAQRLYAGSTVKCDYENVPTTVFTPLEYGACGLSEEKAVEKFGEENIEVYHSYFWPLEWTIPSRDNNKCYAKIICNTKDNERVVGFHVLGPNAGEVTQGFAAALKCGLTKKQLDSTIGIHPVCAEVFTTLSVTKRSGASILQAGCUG

[6] = target: T4, Thioredoxin reductase 1, cytoplasmic (Homo sapiens); test: Inhibition of thioredoxin reductase in human HCT116 cell lysate using thioredoxin as substrate after 16 hrs by end point insulin assay method
In short: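 HCT116 cells treated 16 h at 0.001 to 1 µM or 40 to 70 µM, then lysed. Stopped with 1 mM DTNB and 240 µM NADPH in 6 M guanidine HCl and Tris pH 8.0, read at A412. Given as % of DMSO-treated cells. Mean of three experiments.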

CC1(C)N=C(N)N=C(N)N1OCCOc1cccc(C(=O)/C=C/c2ccccc2)c1
IC50 (Dihydrofolate reductase): 0.0356 µM | IC50 ([1]; read-out: IC50): 10.8 µM | GI50 (MCF7): 0.719 µM | LC50 (concentration killing 50% of cells present at T0) (MCF7): 40.7 µM | GI50 (HCT-116): 0.17 µM | CC50 (HCT-116): 49.9 µM | IC50 ([2]; read-out: IC50): 6.9 µM

CC1(C)N=C(N)N=C(N)N1OCCOc1ccc(/C=C/C(=O)c2ccccc2)cc1
IC50 (Dihydrofolate reductase): 0.0534 µM | IC50 ([1]; read-out: IC50): 29.8 µM | GI50 (MCF7): 0.512 µM | LC50 (concentration killing 50% of cells present at T0) (MCF7): 47.7 µM | GI50 (HCT-116): 0.706 µM | CC50 (HCT-116): 81.9 µM | IC50 ([2]; read-out: IC50): 21.1 µM

CC1(C)N=C(N)N=C(N)N1OCCCOc1cccc(C(=O)/C=C/c2ccccc2)c1
inhibition [3]: Active | IC50 (Dihydrofolate reductase): 0.009 µM | inhibition [4]: Dose-dependent effect | IC50 ([1]; read-out: IC50): 10.8 µM | inhibition [5]: inactive | inhibition [6]: Dose-dependent effect | GI50 (MCF7): 0.076 µM | LC50 (concentration killing 50% of cells present at T0) (MCF7): 20.2 µM | GI50 (HCT-116): 0.011 µM | CC50 (HCT-116): 42.7 µM | IC50 ([2]; read-out: IC50): 8.2 µM

CC1(C)N=C(N)N=C(N)N1OCCOc1ccc(C(=O)/C=C/c2ccccc2)cc1
IC50 (Dihydrofolate reductase): 0.0141 µM | IC50 ([1]; read-out: IC50): 43.3 µM | GI50 (MCF7): 0.584 µM | LC50 (concentration killing 50% of cells present at T0) (MCF7): 40.1 µM | GI50 (HCT-116): 0.572 µM | CC50 (HCT-116): 50.1 µM | IC50 ([2]; read-out: IC50): 20.4 µM

CC1(C)N=C(N)N=C(N)N1OCCCCOc1ccc(/C=C/C(=O)c2ccccc2)cc1
IC50 (Dihydrofolate reductase): 0.004 µM | IC50 ([1]; read-out: IC50): 31.6 µM | GI50 (MCF7): 0.141 µM | LC50 (concentration killing 50% of cells present at T0) (MCF7): 14.8 µM | GI50 (HCT-116): 0.026 µM | CC50 (HCT-116): 42.9 µM | IC50 ([2]; read-out: IC50): 21.1 µM

CC1(C)N=C(N)N=C(N)N1OCCCOc1cccc(/C=C/C(=O)c2ccccc2)c1
IC50 (Dihydrofolate reductase): 0.0032 µM | IC50 ([1]; read-out: IC50): 4.1 µM | GI50 (MCF7): 0.013 µM | LC50 (concentration killing 50% of cells present at T0) (MCF7): 29.8 µM | GI50 (HCT-116): 0.011 µM | CC50 (HCT-116): 48.2 µM | IC50 ([2]; read-out: IC50): 2.8 µM

CC1(C)N=C(N)N=C(N)N1OCCCCOc1cccc(/C=C/C(=O)c2ccccc2)c1
IC50 (Dihydrofolate reductase): 0.0048 µM | IC50 ([1]; read-out: IC50): 6 µM | GI50 (MCF7): 0.086 µM | LC50 (concentration killing 50% of cells present at T0) (MCF7): 15.5 µM | GI50 (HCT-116): 0.034 µM | CC50 (HCT-116): 34.7 µM | IC50 ([2]; read-out: IC50): 3.8 µM

NC1=NC2(CCCC2)N(OCCOc2cccc(C(=O)/C=C/c3ccccc3)c2)C(N)=N1
IC50 (Dihydrofolate reductase): 0.0131 µM | IC50 ([1]; read-out: IC50): 8 µM | GI50 (MCF7): 0.77 µM | LC50 (concentration killing 50% of cells present at T0) (MCF7): 16.1 µM | GI50 (HCT-116): 0.26 µM | CC50 (HCT-116): 24.1 µM | IC50 ([2]; read-out: IC50): 4.6 µM

CN(Cc1cnc2nc(N)nc(N)c2n1)c1ccc(C(=O)N[C@@H](CCC(=O)O)C(=O)O)cc1 [METHOTREXATE]
GI50 (MCF7): 0.024 µM | GI50 (HCT-116): 0.015 µM | CC50 (HCT-116): > 100 µM

CC1(C)N=C(N)N=C(N)N1OCCOc1cccc(/C=C/C(=O)c2ccccc2)c1
IC50 (Dihydrofolate reductase): 0.0592 µM | IC50 ([1]; read-out: IC50): 5.7 µM | GI50 (MCF7): 0.623 µM | LC50 (concentration killing 50% of cells present at T0) (MCF7): 38.8 µM | GI50 (HCT-116): 0.145 µM | CC50 (HCT-116): 52.2 µM | IC50 ([2]; read-out: IC50): 4 µM

CC1(C)N=C(N)N=C(N)N1OCCCOc1ccc(/C=C/C(=O)c2ccccc2)cc1
IC50 (Dihydrofolate reductase): 0.0064 µM | IC50 ([1]; read-out: IC50): 35.9 µM | GI50 (MCF7): 0.062 µM | LC50 (concentration killing 50% of cells present at T0) (MCF7): 35.3 µM | GI50 (HCT-116): 0.035 µM | CC50 (HCT-116): 39 µM | IC50 ([2]; read-out: IC50): 25.7 µM

CC1(C)N=C(N)N=C(N)N1OCCCCOc1ccc(C(=O)/C=C/c2ccccc2)cc1
IC50 (Dihydrofolate reductase): 0.0034 µM | IC50 ([1]; read-out: IC50): 44.5 µM | GI50 (MCF7): 0.087 µM | LC50 (concentration killing 50% of cells present at T0) (MCF7): 14.2 µM | GI50 (HCT-116): 0.039 µM | CC50 (HCT-116): 24 µM | IC50 ([2]; read-out: IC50): 27 µM

CC1(C)N=C(N)N=C(N)N1OCCCOc1ccc(C(=O)/C=C/c2ccccc2)cc1
IC50 (Dihydrofolate reductase): 0.0092 µM | IC50 ([1]; read-out: IC50): 49 µM | GI50 (MCF7): 0.085 µM | LC50 (concentration killing 50% of cells present at T0) (MCF7): 34 µM | GI50 (HCT-116): 0.016 µM | CC50 (HCT-116): 55.2 µM | IC50 ([2]; read-out: IC50): 32.4 µM

CC1(C)N=C(N)N=C(N)N1OCCCCOc1cccc(C(=O)/C=C/c2ccccc2)c1
inhibition [3]: Active | IC50 (Dihydrofolate reductase): 0.0042 µM | inhibition [4]: Dose-dependent effect | IC50 ([1]; read-out: IC50): 11.2 µM | inhibition [5]: inactive | inhibition [6]: Dose-dependent effect | GI50 (MCF7): 0.122 µM | LC50 (concentration killing 50% of cells present at T0) (MCF7): 11.3 µM | GI50 (HCT-116): 0.051 µM | CC50 (HCT-116): 30.3 µM | IC50 ([2]; read-out: IC50): 6.7 µM

O=C(Cc1ccccc1)Cc1ccccc1
IC50 [1]: Not Active | growth inhibition (GI) (MCF7): inactive | growth inhibition (GI) (HCT-116): inactive | IC50 [2]: Not Active

CC1(C)N=C(N)N=C(N)N1OCCCOc1cccc(C(=O)CCc2ccccc2)c1
IC50 (Dihydrofolate reductase): 0.0039 µM | GI50 (MCF7): 0.036 µM | LC50 (concentration killing 50% of cells present at T0) (MCF7): 25.9 µM | GI50 (HCT-116): 0.01 µM | CC50 (HCT-116): 34.2 µM
